Assay results reported in ChEMBL document CHEMBL4706541, “Design and synthesis of 1H-indazole-3-carboxamide derivatives as potent and selective PAK1 inhibitors with anti-tumour migration and invasion activities” (Eur J Med Chem, 2020).
Activity calls are given as the source filed them. The calls are words filed in the database; no cut-off is given here.

Columns and labels:
[1] = molecular target: Tyrosine-protein kinase SYK (Homo sapiens) (UniProt P43405); assay: Inhibition of SYK (unknown origin) assessed as residual activity at 0.1 uM preincubated for 20 min followed by [gamma33P]ATP addition and measured after 120 mins by Hotspot assay relative to control; details: time 140.0 min
Outline: (§1)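 Radiometric HotSpot kinase assay. Kinase and substrate are combined in 20 mM Hepes pH 7.5, 10 mM MgCl2, 1 mM EGTA, 0.02% Brij35, 0.02 mg/mL BSA, 0.1 mM Na3VO4, 2 mM DTT and 1% DMSO. Compound is added and preincubated 20 min at room temperature. The reaction starts with ATP plus 33P-ATP at 10 µM final and runs 120 min at 25 °C. Filter-binding read-out, given as % activity remaining versus DMSO.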

[2] = molecular target: Dual specificity mitogen-activated protein kinase kinase 1 (Homo sapiens) (UniProt Q02750); assay: Inhibition of MEK1 (unknown origin) assessed as residual activity at 0.1 uM preincubated for 20 min followed by [gamma33P]ATP addition and measured after 120 mins by Hotspot assay relative to control; details: time 140.0 min; outline: as §1
[3] = molecular target: Tyrosine-protein kinase Lck (Homo sapiens) (UniProt P06239); assay: Inhibition of LCK (unknown origin) assessed as residual activity at 0.1 uM preincubated for 20 min followed by [gamma33P]ATP addition and measured after 120 mins by Hotspot assay relative to control; details: time 140.0 min; outline: as §1
[4] = molecular target: Voltage-gated inwardly rectifying potassium channel KCNH2 (Homo sapiens, UniProt Q12809); assay: Inhibition of human ERG
MDA-MB-231 [5] = assay: Antiproliferative activity against human MDA-MB-231 cells assessed as growth inhibition at 1 uM after 72 hrs by Cell Titer-Glo assay relative to control; type: functional; details: read-out: GI
Outline: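 Cells kept at 37 °C in 5% CO2 and plated at 4000 per well. Treated with compound for 72 h. Viability read by CellTiter-Glo luminescence. Each compound run in duplicate, data as means ± SD.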

[6] = molecular target: LIM domain kinase 1 (Homo sapiens) (UniProt P53667); assay: Inhibition of LIMK1 (unknown origin) assessed as residual activity at 0.1 uM preincubated for 20 min followed by [gamma33P]ATP addition and measured after 120 mins by Hotspot assay relative to control; details: time 140.0 min; outline: as §1
[7] = molecular target: Serine/threonine-protein kinase PAK 4 (Homo sapiens, UniProt O96013); assay: Inhibition of full length recombinant human N-terminal GST/His6-tagged PAK4 expressed in baculovirus infected sf9 insect cells using tetra LRRWSLG as substrate preincubated for 20 min followed by [gamma33P]ATP addition and measured after 120 mins by Hotspot assay
[8] = molecular target: Aurora kinase A (Homo sapiens) (UniProt O14965); assay: Inhibition of AuroraA (unknown origin) assessed as residual activity at 0.1 uM preincubated for 20 min followed by [gamma33P]ATP addition and measured after 120 mins by Hotspot assay relative to control; details: time 140.0 min; outline: as §1
[9] = molecular target: Tyrosine-protein kinase receptor UFO (Homo sapiens) (UniProt P30530); assay: Inhibition of AXL (unknown origin) assessed as residual activity at 0.1 uM preincubated for 20 min followed by [gamma33P]ATP addition and measured after 120 mins by Hotspot assay relative to control; details: time 140.0 min; outline: as §1
[10] = molecular target: Serine/threonine-protein kinase PAK 6 (Homo sapiens) (UniProt Q9NQU5); assay: (§2) Inhibtion of full length recombinant human N-terminal GST/His6-tagged PAK6 expressed in sf9 insect cells assessed as residual activity at 0.1 uM using tetra LRRWSLG as substrate preincubated for 20 min followed by [gamma33P]ATP addition and measured after 120 mins by Hotspot assay relative to control; details: time 140.0 min; outline: as §1
[11] = molecular target: CDK6/cyclin D1 (Homo sapiens) (UniProt P24385+Q00534); assay: Inhibition of CDK6/cyclin Dl (unknown origin) assessed as residual activity at 0.1 uM preincubated for 20 min followed by [gamma33P]ATP addition and measured after 120 mins by Hotspot assay relative to control; type: protein-complex assay; details: time 140.0 min; outline: as §1
[12] = molecular target: Mitogen-activated protein kinase 3 (Homo sapiens) (UniProt P27361); assay: Inhibition of ERK1 (unknown origin) assessed as residual activity at 0.1 uM preincubated for 20 min followed by [gamma33P]ATP addition and measured after 120 mins by Hotspot assay relative to control; details: time 140.0 min; outline: as §1
MDA-MB-231 [13] = assay: Antiinvasive activity against human MDA-MB-231 cells assessed as decrease is number of penetrated cells at 0.25 to 1 uM after 24 hrs by inverted microscopic based Transwell invasion assay relative to control; type: functional; design: scale not given: the % may be the effect or the level left; details: dose 0.25-1 µM
Outline: (§3)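 Cells grown to confluence and scratched with a sterile pipette tip, or placed at 1×10^5 cells in serum-free DMEM with 0.1% […] in the upper part of Matrigel-coated Boyden chambers over DMEM with 10% FBS. Compound treatment for 24 h at 37 °C. Read-out is wound distance from images or the count of invaded cells on the lower filter face after fixing and staining. Data given as means ± SD.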

[14] = molecular target: T1, Serine/threonine-protein kinase PAK 1 (Homo sapiens, UniProt Q13153); assay: as §2, with “Inhibition” for “Inhibtion”, “PAK1” for “PAK6”; details: time 140.0 min; outline: as §1
[15] = molecular target: Vascular endothelial growth factor receptor 2 (Homo sapiens) (UniProt P35968); assay: Inhibition of VEGFR2 (unknown origin) assessed as residual activity at 0.1 uM preincubated for 20 min followed by [gamma33P]ATP addition and measured after 120 mins by Hotspot assay relative to control; details: time 140.0 min; outline: as §1
[16] = molecular target: Serine/threonine-protein kinase 24 (Homo sapiens) (UniProt Q9Y6E0); assay: Inhibition of STK24 (unknown origin) assessed as residual activity at 0.1 uM preincubated for 20 min followed by [gamma33P]ATP addition and measured after 120 mins by Hotspot assay relative to control; details: time 140.0 min; outline: as §1
[17] = molecular target: RAC-alpha serine/threonine-protein kinase (Homo sapiens) (UniProt P31749); assay: Inhibition of AKT1 (unknown origin) assessed as residual activity at 0.1 uM preincubated for 20 min followed by [gamma33P]ATP addition and measured after 120 mins by Hotspot assay relative to control; details: time 140.0 min; outline: as §1
[18] = molecular target: T1, Serine/threonine-protein kinase PAK 1; assay: Inhibition of PAK1 phosphorylation at ser144 residue in human MDA-MB-231 cells after 1 to 24 hrs by Western blot analysis; type: cell-based; details: dose 2.5-20 µM, time 1-24 hrs
Outline: (§4)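 Whole-cell extracts made from 1×10^6 treated cells in RIPA buffer (50 mM Tris/HCl pH 7.4, 150 mM NaCl, 1% NP-40, 0.25% deoxycholate, 1 mM EDTA, protease inhibitors). Proteins separated by SDS-PAGE, blotted to PVDF and blocked in 5% milk in TBS-T. Membranes probed for PAK1, phospho-PAK1 Ser144, Snail and actin, with β-actin as loading control. ECL detection.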

[19] = molecular target: Mitogen-activated protein kinase 8 (Homo sapiens) (UniProt P45983); assay: Inhibition of JNK1 (unknown origin) assessed as residual activity at 0.1 uM preincubated for 20 min followed by [gamma33P]ATP addition and measured after 120 mins by Hotspot assay relative to control; details: time 140.0 min; outline: as §1
MDA-MB-231 [20] = assay: Antimigratory activity against human MDA-MB-231 cells after 24 hrs by inverted microscopic based Wound healing assay; type: functional, cell-based; details: dose 0.25-1 µM; outline: as §3
[21] = molecular target: T1, Serine/threonine-protein kinase PAK 1; assay: Inhibition of PAK1 in human MDA-MB-231 cells assessed as reduction in snail protein expression at 2.5 to 20 uM after 1 to 24 hrs by Western blot analysis; type: cell-based; details: dose 2.5-20 µM, time 1-24 hrs; outline: as §4

T1 sequence (Q13153 whole entry): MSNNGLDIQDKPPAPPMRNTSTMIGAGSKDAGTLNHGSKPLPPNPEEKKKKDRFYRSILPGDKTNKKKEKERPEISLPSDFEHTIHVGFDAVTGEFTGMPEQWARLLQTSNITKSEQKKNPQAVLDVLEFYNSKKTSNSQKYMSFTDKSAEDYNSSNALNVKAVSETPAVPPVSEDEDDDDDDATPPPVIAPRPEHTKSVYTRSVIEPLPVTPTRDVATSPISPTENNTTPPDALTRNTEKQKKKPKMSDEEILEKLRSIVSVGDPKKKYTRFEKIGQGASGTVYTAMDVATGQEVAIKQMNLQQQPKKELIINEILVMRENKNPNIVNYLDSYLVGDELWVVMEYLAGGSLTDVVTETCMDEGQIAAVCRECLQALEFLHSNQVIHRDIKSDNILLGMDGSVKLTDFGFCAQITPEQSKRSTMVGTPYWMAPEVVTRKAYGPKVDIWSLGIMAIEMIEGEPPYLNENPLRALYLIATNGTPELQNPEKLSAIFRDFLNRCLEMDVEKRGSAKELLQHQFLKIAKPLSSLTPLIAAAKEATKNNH
Serine/threonine-protein kinase 24 (Homo sapiens), sequence (Q9Y6E0 whole entry, looked up): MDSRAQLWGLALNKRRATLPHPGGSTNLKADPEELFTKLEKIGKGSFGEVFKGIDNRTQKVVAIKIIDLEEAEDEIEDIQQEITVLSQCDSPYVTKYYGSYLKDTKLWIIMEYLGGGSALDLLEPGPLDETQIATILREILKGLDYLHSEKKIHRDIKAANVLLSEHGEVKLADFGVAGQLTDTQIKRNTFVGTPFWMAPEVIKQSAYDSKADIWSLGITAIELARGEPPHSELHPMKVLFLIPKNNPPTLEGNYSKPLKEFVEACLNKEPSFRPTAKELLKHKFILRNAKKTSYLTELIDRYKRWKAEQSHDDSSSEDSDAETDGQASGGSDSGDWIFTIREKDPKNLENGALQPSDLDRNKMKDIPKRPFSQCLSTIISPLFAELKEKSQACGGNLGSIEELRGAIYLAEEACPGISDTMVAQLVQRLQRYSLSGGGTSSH
Vascular endothelial growth factor receptor 2 (Homo sapiens), sequence (P35968 whole entry): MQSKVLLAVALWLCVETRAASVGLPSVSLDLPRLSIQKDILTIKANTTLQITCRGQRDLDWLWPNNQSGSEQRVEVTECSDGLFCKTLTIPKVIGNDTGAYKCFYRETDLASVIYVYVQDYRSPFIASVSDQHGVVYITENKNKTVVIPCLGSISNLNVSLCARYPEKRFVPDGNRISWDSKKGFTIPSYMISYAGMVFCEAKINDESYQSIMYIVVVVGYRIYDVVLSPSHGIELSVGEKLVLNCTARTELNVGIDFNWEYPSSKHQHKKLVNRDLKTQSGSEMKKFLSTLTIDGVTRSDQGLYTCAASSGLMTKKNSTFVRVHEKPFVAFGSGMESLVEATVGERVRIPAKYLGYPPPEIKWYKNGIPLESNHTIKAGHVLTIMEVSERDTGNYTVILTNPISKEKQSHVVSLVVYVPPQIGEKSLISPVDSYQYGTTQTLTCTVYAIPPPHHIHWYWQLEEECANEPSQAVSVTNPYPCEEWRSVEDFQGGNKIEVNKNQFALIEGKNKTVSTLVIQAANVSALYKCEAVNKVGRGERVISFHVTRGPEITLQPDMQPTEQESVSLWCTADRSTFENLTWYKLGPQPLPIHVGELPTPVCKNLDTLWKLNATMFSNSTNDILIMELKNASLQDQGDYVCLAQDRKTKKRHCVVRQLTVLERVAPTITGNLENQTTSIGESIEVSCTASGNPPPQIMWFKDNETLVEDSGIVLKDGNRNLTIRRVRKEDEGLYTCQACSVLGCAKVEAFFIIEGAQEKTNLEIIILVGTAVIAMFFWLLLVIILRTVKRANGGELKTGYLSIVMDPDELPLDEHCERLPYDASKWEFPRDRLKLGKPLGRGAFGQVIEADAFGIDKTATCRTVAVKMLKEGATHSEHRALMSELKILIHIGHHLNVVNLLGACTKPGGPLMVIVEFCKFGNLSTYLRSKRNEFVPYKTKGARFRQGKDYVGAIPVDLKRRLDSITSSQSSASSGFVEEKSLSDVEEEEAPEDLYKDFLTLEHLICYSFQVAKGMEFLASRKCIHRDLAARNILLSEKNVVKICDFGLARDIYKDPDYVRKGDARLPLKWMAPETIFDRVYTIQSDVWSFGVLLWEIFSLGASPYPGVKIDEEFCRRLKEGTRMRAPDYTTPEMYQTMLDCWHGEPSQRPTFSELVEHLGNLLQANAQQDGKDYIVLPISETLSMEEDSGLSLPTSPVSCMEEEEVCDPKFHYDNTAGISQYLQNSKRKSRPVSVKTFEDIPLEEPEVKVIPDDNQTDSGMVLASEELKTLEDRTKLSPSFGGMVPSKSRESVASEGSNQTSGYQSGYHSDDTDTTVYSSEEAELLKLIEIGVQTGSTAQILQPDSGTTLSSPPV
Mitogen-activated protein kinase 8 (Homo sapiens), sequence (P45983 whole entry): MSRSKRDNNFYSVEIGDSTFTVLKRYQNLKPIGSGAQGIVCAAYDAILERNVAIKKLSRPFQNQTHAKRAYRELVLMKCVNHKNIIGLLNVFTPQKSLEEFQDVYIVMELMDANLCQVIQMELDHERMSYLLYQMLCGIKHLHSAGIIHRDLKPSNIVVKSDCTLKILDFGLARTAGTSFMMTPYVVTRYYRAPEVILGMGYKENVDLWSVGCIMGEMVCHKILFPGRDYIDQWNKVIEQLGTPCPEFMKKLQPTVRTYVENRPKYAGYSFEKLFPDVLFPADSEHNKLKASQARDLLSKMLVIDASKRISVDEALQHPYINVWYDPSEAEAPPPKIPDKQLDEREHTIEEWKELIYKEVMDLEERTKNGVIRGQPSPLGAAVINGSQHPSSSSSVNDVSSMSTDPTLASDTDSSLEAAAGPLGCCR
Serine/threonine-protein kinase PAK 4, sequence (O96013 whole entry): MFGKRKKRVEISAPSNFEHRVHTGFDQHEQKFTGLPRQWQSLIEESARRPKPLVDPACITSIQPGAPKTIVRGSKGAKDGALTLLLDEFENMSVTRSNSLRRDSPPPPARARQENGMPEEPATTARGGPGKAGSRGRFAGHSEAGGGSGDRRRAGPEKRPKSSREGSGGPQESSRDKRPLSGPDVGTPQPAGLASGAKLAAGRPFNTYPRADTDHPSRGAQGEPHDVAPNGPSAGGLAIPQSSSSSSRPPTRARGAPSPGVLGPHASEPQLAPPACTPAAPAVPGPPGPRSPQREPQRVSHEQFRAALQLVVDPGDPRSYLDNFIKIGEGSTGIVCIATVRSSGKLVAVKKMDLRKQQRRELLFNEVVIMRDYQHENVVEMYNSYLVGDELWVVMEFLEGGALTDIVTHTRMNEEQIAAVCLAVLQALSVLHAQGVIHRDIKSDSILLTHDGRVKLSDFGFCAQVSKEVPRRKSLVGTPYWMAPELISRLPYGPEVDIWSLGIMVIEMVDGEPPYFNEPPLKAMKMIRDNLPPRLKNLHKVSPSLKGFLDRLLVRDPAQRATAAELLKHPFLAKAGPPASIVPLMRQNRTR
Dual specificity mitogen-activated protein kinase kinase 1 (Homo sapiens), sequence (Q02750 whole entry): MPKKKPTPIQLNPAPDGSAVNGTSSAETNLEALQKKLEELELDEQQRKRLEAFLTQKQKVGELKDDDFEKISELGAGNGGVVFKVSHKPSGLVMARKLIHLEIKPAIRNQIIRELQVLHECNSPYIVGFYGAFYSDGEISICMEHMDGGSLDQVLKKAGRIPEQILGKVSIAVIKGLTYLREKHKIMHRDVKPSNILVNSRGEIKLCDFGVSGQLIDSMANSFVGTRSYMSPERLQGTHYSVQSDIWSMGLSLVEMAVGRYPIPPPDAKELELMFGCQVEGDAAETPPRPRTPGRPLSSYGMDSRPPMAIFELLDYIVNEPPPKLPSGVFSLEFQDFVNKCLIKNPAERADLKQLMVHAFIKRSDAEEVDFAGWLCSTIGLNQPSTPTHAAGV
Tyrosine-protein kinase Lck (Homo sapiens), sequence (P06239 2-509 limits assumed): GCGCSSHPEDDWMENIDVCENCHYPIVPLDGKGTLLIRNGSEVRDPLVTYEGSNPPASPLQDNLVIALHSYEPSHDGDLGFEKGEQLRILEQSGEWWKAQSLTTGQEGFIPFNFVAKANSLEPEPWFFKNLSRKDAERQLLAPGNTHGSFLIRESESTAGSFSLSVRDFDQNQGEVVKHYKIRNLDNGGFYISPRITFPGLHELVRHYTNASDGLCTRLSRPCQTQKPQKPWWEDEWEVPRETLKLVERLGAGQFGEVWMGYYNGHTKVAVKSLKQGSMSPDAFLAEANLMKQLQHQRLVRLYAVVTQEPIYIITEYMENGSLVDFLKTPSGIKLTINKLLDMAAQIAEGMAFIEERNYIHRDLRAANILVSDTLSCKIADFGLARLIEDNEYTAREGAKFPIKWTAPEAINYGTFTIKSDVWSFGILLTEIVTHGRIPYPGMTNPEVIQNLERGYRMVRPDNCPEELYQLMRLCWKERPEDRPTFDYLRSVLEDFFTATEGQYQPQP
LIM domain kinase 1 (Homo sapiens), sequence (P53667 whole entry, looked up, the tested form may be a part): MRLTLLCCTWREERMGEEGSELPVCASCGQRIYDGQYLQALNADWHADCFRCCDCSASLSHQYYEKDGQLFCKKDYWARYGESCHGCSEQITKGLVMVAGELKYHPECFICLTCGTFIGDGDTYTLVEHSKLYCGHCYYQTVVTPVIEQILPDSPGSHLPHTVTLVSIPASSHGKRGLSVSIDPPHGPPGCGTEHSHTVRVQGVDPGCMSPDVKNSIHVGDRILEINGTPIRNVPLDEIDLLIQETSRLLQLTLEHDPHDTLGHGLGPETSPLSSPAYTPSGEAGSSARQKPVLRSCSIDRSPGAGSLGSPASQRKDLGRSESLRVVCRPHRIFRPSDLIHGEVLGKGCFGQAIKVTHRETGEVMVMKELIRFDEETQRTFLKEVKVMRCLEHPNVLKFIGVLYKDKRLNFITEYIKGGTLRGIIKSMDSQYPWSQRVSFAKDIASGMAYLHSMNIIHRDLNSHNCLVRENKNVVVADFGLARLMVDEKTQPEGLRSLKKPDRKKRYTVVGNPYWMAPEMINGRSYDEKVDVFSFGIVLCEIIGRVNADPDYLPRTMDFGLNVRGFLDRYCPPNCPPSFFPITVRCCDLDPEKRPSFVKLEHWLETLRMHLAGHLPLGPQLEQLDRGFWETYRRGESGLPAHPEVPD

Q: For `Cc1cccn(-c2ccc(-c3ccc4c(C(=O)NCc5ccncc5)n[nH]c4c3)c(Cl)c2)c1=O`, which Activity [1] is on record?
A: The Activity was 94.2%.

Q: And the Activity [2]?
A: The Activity was 84.4%.

Q: What about the Activity [3] of the same compound?
A: Its Activity is 88.6%.

Q: What about the IC50 [4] of the same compound?
A: The IC50 was 16 µM.

Q: What about the inhibition of growth at 1 µM (MDA-MB-231 [5]) of the same compound?
A: Its inhibition of growth at 1 µM is 6.31%.

Q: What about the Activity [6] of the same compound?
A: The Activity was 115%.

Q: What about the IC50 [7] of the same compound?
A: The IC50 was > 10 µM.

Q: What about the Activity [8] of the same compound?
A: Its Activity is 87.8%.

Q: What about the Activity [9] of the same compound?
A: The Activity was 88.4%.

Q: And the Activity [10]?
A: The Activity was 80%.

Q: And the Activity [11]?
A: Its Activity is 112%.

Q: And the Activity [12]?
A: Its Activity is 99%.

Q: And the Activity (MDA-MB-231 [13])?
A: Its Activity is <40%.

Q: And the Activity [14]?
A: Its Activity is 27.6%.

Q: And the Activity [15]?
A: Its Activity is 92.4%.

Q: And the Activity [16]?
A: The Activity was 64%.

Q: And the Activity [17]?
A: Its Activity is 98.8%.

Q: What about the inhibition [18] of the same compound?
A: The inhibition was “Dose-dependent effect”.

Q: What about the Activity [19] of the same compound?
A: The Activity was 72.8%.

Q: What about the Activity (MDA-MB-231 [20]) of the same compound?
A: Its Activity is “Dose-dependent effect”.

Q: What about the inhibition [21] of the same compound?
A: The inhibition was “Active”.
